How the values were obtained:
[1] = target: T1, Adenosine receptor A2b (Homo sapiens, UniProt P29275); test: Displacement of [3H]-MRS-1754 from human adenosine A2B receptor expressed in HEK293 cell membranes after 90 mins
T1 sequence (P29275 whole entry): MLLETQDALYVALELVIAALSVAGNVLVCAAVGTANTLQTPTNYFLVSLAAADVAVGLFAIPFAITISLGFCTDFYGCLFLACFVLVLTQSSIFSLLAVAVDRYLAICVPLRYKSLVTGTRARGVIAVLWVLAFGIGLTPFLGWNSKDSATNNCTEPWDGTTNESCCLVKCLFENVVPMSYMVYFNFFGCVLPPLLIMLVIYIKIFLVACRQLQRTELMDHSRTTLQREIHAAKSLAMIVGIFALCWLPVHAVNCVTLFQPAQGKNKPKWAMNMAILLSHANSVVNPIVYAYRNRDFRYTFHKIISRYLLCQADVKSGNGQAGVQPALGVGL
Method in brief: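 Membranes from HEK-293 cells stably expressing human A2B, ADA-treated, incubated with 1.6 nM [3H]-MRS-1754 in 50 mM Tris pH 6.5, 5 mM MgCl2, 1 mM EDTA, 1 U/ml ADA. Incubation 90 min at room temperature. Filtration; nonspecific binding with 100 µM NECA. Eight compound concentrations, each in triplicate; Ki derived by fitting.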

[2] = target: T2, Adenosine receptor A3 (Homo sapiens) (UniProt P0DMS8); test: Displacement of [3H]-HEMADO from human adenosine A3 receptor expressed in HEK293 cell membranes at 1 uM after 90 mins relative to control
T2 sequence (whole entry): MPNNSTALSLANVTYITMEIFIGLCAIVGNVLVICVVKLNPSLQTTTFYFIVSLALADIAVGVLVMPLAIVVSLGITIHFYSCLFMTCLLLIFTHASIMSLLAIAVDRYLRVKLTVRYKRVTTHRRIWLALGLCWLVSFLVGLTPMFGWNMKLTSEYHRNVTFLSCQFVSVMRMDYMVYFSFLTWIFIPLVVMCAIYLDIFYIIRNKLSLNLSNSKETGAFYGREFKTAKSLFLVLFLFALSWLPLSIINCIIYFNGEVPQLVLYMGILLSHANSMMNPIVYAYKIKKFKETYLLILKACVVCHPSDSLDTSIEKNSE
Method in brief: (§1)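 Membranes from HEK-293 cells stably transfected with human A1, A2A or A3 receptor, pretreated with 1 U/ml ADA. Membranes are incubated 90 min at room temperature with gentle agitation. Tracer and buffer per receptor: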

[3] = target: Adenosine receptor A2a (Homo sapiens) (UniProt P29274); test: Displacement of [3H]-ZM241385 from human adenosine A2A receptor expressed in HEK293 cell membranes at 0.1 uM after 90 mins relative to control; method in brief: as §1
[4] = target: T3, Adenosine receptor A1 (Homo sapiens) (UniProt P30542); test: Displacement of [3H]-DPCPX from human adenosine A1 receptor expressed in HEK293 cell membranes at 0.1 uM after 90 mins relative to control; method in brief: as §1
T3 sequence (whole entry): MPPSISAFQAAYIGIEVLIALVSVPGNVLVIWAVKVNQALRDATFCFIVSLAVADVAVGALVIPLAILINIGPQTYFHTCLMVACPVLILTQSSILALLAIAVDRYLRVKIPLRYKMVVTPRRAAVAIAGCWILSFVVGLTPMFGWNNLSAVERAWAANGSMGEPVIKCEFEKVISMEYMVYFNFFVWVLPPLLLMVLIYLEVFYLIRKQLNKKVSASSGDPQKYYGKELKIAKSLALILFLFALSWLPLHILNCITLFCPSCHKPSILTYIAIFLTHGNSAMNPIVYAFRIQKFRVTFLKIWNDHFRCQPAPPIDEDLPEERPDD

Chain of Adenosine receptor A2a (Homo sapiens) (P29274 whole entry): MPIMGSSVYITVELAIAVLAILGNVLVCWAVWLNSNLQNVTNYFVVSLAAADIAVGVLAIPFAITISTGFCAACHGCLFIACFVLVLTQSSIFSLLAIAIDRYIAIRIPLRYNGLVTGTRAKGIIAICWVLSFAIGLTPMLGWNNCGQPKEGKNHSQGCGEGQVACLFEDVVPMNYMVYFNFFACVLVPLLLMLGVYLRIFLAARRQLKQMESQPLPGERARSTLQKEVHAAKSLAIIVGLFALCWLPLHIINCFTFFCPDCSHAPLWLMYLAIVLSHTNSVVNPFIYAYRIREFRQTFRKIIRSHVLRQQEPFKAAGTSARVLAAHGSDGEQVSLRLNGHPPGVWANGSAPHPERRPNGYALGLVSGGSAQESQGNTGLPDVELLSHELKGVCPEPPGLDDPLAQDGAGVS

CCCn1c(=O)c2[nH]c(-c3cnn(CC#Cc4ccc(C(=O)O)cc4)c3)nc2n(CCC)c1=O
Ki ([1]; read-out: Ki): 17.6 nM | inhibition [2]: 25% | inhibition [3]: 44% | inhibition [4]: 19%

CCCn1c(=O)c2[nH]c(-c3cnn(CC#Cc4ccc(C(=O)O)cc4)c3)nc2n(CC)c1=O
Ki ([1]; read-out: Ki): 130 nM

CCCn1c(=O)c2[nH]c(-c3cc(OCC#Cc4ccc(F)cc4)no3)nc2n(CCC)c1=O
Ki ([1]; read-out: Ki): 15 nM

CCCn1c(=O)[nH]c2nc(-c3cnn(CC#Cc4ccc(C(F)(F)F)cc4)c3)[nH]c2c1=O
Ki ([1]; read-out: Ki): 1.3 nM | inhibition [2]: 15% | inhibition [3]: 39% | inhibition [4]: 89%

CCCn1c(=O)c2[nH]c(-c3cc(OCC#Cc4ccc(C(F)(F)F)cc4)no3)nc2n(CCC)c1=O
Ki ([1]; hek293): Nd(Insoluble)

CCCn1c(=O)c2[nH]c(-c3cnn(CC#CC4(O)CCCCC4)c3)nc2n(CCC)c1=O
Ki ([1]; read-out: Ki): 100 nM

CCCn1c(=O)c2[nH]c(-c3ccc(OCC#Cc4ccc(F)cc4)cc3)nc2n(CCC)c1=O
Ki ([1]; hek293): Nd(Insoluble)

CCCn1c(=O)c2[nH]c(-c3cnn(CC#Cc4ccc(C)cc4)c3)nc2n(CCC)c1=O
Ki ([1]; read-out: Ki): 6.5 nM | inhibition [2]: 0% | inhibition [3]: 33% | inhibition [4]: 70%

CCCn1c(=O)c2[nH]c(-c3cnn(CC#Cc4cccc(OC)c4)c3)nc2n(CCC)c1=O
Ki ([1]; read-out: Ki): 6.3 nM | inhibition [2]: 21% | inhibition [3]: 74% | inhibition [4]: 57%

CCCn1c(=O)c2[nH]c(-c3cnn(CC#CCN(CC)CC)c3)nc2n(CCC)c1=O
Ki ([1]; read-out: Ki): 200 nM | inhibition [2]: 69% | inhibition [3]: 59% | inhibition [4]: 71%

CCCn1c(=O)[nH]c2nc(-c3cnn(CC#Cc4cccc(C(=O)O)c4)c3)[nH]c2c1=O
Ki ([1]; read-out: Ki): 48 nM

CCCn1c(=O)c2[nH]c(-c3cnn(CC#Cc4ccc(OC(F)(F)F)cc4)c3)nc2n(CCC)c1=O
Ki ([1]; read-out: Ki): 5.5 nM | inhibition [2]: 37% | inhibition [3]: 51% | inhibition [4]: 92%

CCCn1c(=O)[nH]c2nc(-c3cnn(CC#Cc4cccc(F)c4)c3)[nH]c2c1=O
Ki ([1]; read-out: Ki): 3 nM | inhibition [2]: 0% | inhibition [3]: 60% | inhibition [4]: 53%

CCCn1c(=O)c2[nH]c(-c3cnn(CC#Cc4ccccc4C(=O)OC)c3)nc2n(CCC)c1=O
Ki ([1]; read-out: Ki): 12 nM | inhibition [2]: 43% | inhibition [3]: 41% | inhibition [4]: 37%

CCCn1c(=O)c2[nH]c(-c3cnn(CC#Cc4ccc(OC(F)(F)F)cc4)c3)nc2n(CC)c1=O
Ki ([1]; read-out: Ki): 9.9 nM | inhibition [2]: 32% | inhibition [3]: 49% | inhibition [4]: 84%

CCCn1c(=O)c2[nH]c(-c3cc(OCC#Cc4cccc(C(F)(F)F)c4)n(C)n3)nc2n(CCC)c1=O
Ki ([1]; hek293): Nd(Insoluble)

CCCn1c(=O)c2[nH]c(-c3cnn(CC#CCN4CCN(c5cccc(C(F)(F)F)c5)CC4)c3)nc2n(CCC)c1=O
Ki ([1]; read-out: Ki): 12 nM | inhibition [2]: 31% | inhibition [3]: 10% | inhibition [4]: 69%

CCCn1c(=O)c2[nH]c(-c3ccc(OCC#Cc4ccc(C(F)(F)F)cc4)cc3)nc2n(CCC)c1=O
Ki ([1]; hek293): Nd(Insoluble)

CCCn1c(=O)c2[nH]c(-c3cc(OCC#Cc4cccc(OC(F)(F)F)c4)no3)nc2n(CCC)c1=O
Ki ([1]; read-out: Ki): > 600 nM

CCCn1c(=O)c2[nH]c(-c3cnn(CC#Cc4ccc(C(F)(F)F)cc4)c3)nc2n(CCC)c1=O
Ki ([1]; read-out: Ki): 1.5 nM | inhibition [2]: 12% | inhibition [3]: 30% | inhibition [4]: 84%

CCCn1c(=O)[nH]c2nc(-c3cnn(CC#Cc4ccc(F)cc4)c3)[nH]c2c1=O
Ki ([1]; read-out: Ki): 1.6 nM | inhibition [2]: 0% | inhibition [3]: 55% | inhibition [4]: 77%

CCCn1c(=O)c2[nH]c(-c3ccc(OCC#Cc4cccc(F)c4)cc3)nc2n(CCC)c1=O
Ki ([1]; read-out: Ki): > 1000 nM

CCCn1c(=O)c2[nH]c(-c3cnn(CC#CCN4CCOCC4)c3)nc2n(CCC)c1=O
Ki ([1]; read-out: Ki): 330 nM | inhibition [2]: 51% | inhibition [3]: 39% | inhibition [4]: 28%

CCCn1c(=O)c2[nH]c(-c3cnn(CC#CCN4CCN(C)CC4)c3)nc2n(CCC)c1=O
Ki ([1]; read-out: Ki): 83 nM | inhibition [2]: 79% | inhibition [3]: 73% | inhibition [4]: 55%

CCCn1c(=O)c2[nH]c(-c3cc(OCC#Cc4ccc(OC(F)(F)F)cc4)n(C)n3)nc2n(CCC)c1=O
Ki ([1]; hek293): Nd(Insoluble)

CCCn1c(=O)c2[nH]c(-c3ccc(OCC#Cc4ccc(OC(F)(F)F)cc4)cc3)nc2n(CCC)c1=O
Ki ([1]; read-out: Ki): > 600 nM

CCCn1c(=O)c2[nH]c(-c3cnn(CC#Cc4ccc(C#N)cc4)c3)nc2n(CCC)c1=O
Ki ([1]; read-out: Ki): 14 nM | inhibition [2]: 14% | inhibition [3]: 29% | inhibition [4]: 14%

CCCn1c(=O)[nH]c2nc(-c3cnn(CC#Cc4cccc(C(F)(F)F)c4)c3)[nH]c2c1=O
Ki ([1]; read-out: Ki): 2.2 nM | inhibition [2]: 0% | inhibition [3]: 39% | inhibition [4]: 26%

CCCn1c(=O)c2[nH]c(-c3ccc(OCC#Cc4cccc(OC(F)(F)F)c4)cc3)nc2n(CCC)c1=O
Ki ([1]; hek293): Nd(Insoluble)

CC#CCn1cc(-c2nc3c([nH]2)c(=O)n(CCC)c(=O)n3CCC)cn1
Ki ([1]; read-out: Ki): 23 nM | inhibition [3]: 60% | inhibition [4]: 42%

CCCn1c(=O)c2[nH]c(-c3cnn(CC#Cc4cccc(C#N)c4)c3)nc2n(CCC)c1=O
Ki ([1]; read-out: Ki): 3.7 nM | inhibition [2]: 0% | inhibition [3]: 84% | inhibition [4]: 52%

CCCn1c(=O)[nH]c2nc(-c3cnn(CC#Cc4ccc(OC(F)(F)F)cc4)c3)[nH]c2c1=O
Ki ([1]; read-out: Ki): 1.6 nM | inhibition [2]: 17% | inhibition [3]: 46% | inhibition [4]: 88%

CCCn1c(=O)c2[nH]c(-c3cnn(CC#Cc4cccc(F)c4)c3)nc2n(CCC)c1=O
Ki ([1]; read-out: Ki): 6.7 nM | inhibition [2]: 0% | inhibition [3]: 64% | inhibition [4]: 87%

C#CCn1cc(-c2nc3c([nH]2)c(=O)n(CCC)c(=O)n3CCC)cn1
Ki ([1]; read-out: Ki): 62 nM | inhibition [2]: 32% | inhibition [3]: 69% | inhibition [4]: 56%

CCCn1c(=O)c2[nH]c(-c3cnn(CC#Cc4cccc(F)c4)c3)nc2n(CC)c1=O
Ki ([1]; read-out: Ki): 7.4 nM | inhibition [2]: 23% | inhibition [3]: 58% | inhibition [4]: 73%

CCCn1c(=O)c2[nH]c(-c3cc(OCC#Cc4cccc(C(F)(F)F)c4)no3)nc2n(CCC)c1=O
Ki ([1]; read-out: Ki): > 600 nM

CCCn1c(=O)c2[nH]c(-c3cnn(CC#CCN4CCCCC4)c3)nc2n(CCC)c1=O
Ki ([1]; read-out: Ki): 140 nM | inhibition [2]: 73% | inhibition [3]: 74% | inhibition [4]: 64%

CCCn1c(=O)c2[nH]c(-c3cnn(CC#Cc4ccc(F)cc4)c3)nc2n(CC)c1=O
Ki ([1]; read-out: Ki): 7.3 nM | inhibition [2]: 33% | inhibition [3]: 56% | inhibition [4]: 92%

CCCn1c(=O)c2[nH]c(-c3cnn(CC#Cc4cccc(C)c4)c3)nc2n(CCC)c1=O
Ki ([1]; read-out: Ki): 5 nM | inhibition [2]: 9% | inhibition [3]: 55% | inhibition [4]: 57%

CCCn1c(=O)[nH]c2nc(-c3cnn(CC#Cc4cccc(OC(F)(F)F)c4)c3)[nH]c2c1=O
Ki ([1]; read-out: Ki): 2.8 nM | inhibition [2]: 0% | inhibition [3]: 33% | inhibition [4]: 14%

CCCn1c(=O)c2[nH]c(-c3cnn(CC#Cc4cccc(C(=O)O)c4)c3)nc2n(CC)c1=O
Ki ([1]; read-out: Ki): 190 nM

CCCn1c(=O)c2[nH]c(-c3cnn(CC#Cc4ccc(F)cc4)c3)nc2n(CCC)c1=O
Ki ([1]; read-out: Ki): 5.9 nM | inhibition [2]: 19% | inhibition [3]: 66% | inhibition [4]: 105%

CCCn1c(=O)c2[nH]c(-c3cnn(CC#Cc4ccc(C(F)(F)F)cc4)c3)nc2n(CC)c1=O
Ki ([1]; read-out: Ki): 12 nM | inhibition [2]: 14% | inhibition [3]: 21% | inhibition [4]: 66%

CCCn1c(=O)c2[nH]c(-c3cnn(CC#CC4(O)CCCC4)c3)nc2n(CCC)c1=O
Ki ([1]; read-out: Ki): 79 nM

CCCn1c(=O)c2[nH]c(-c3cnn(CC#CCN4CCCC4)c3)nc2n(CCC)c1=O
Ki ([1]; read-out: Ki): 120 nM | inhibition [2]: 59% | inhibition [3]: 67% | inhibition [4]: 66%

CCCn1c(=O)c2[nH]c(-c3cnn(CC#Cc4cccc(C(F)(F)F)c4)c3)nc2n(CCC)c1=O
Ki ([1]; read-out: Ki): 4.9 nM | inhibition [2]: 32% | inhibition [3]: 64% | inhibition [4]: 43%

CCCn1c(=O)c2[nH]c(-c3cc(OCC#Cc4cccc(F)c4)no3)nc2n(CCC)c1=O
Ki ([1]; read-out: Ki): 55 nM

From ChEMBL document CHEMBL4020725, “Design and synthesis of novel xanthine derivatives as potent and selective A2B adenosine receptor antagonists for the treatment of chronic inflammatory airway diseases” (Eur J Med Chem, 2017)
